Test results as given in ChEMBL document CHEMBL3124927, “New C(4)- and C(1)-derivatives of furo[3,4-c]pyridine-3-ones and related compounds: evidence for site-specific inhibition of the constitutive proteasome and its immunoisoform” (Bioorg Med Chem Lett, 2014).
Active and inactive are the calls of the source. No cut-off for these calls is given here.

How the values were obtained:
[1] = biological target: T1, Calpain-1 catalytic subunit (Homo sapiens) (UniProt P07384); assay: Inhibition of human calpain-1 using Suc-LLVY-AMC as substrate by fluorescence assay
T1 sequence (whole entry): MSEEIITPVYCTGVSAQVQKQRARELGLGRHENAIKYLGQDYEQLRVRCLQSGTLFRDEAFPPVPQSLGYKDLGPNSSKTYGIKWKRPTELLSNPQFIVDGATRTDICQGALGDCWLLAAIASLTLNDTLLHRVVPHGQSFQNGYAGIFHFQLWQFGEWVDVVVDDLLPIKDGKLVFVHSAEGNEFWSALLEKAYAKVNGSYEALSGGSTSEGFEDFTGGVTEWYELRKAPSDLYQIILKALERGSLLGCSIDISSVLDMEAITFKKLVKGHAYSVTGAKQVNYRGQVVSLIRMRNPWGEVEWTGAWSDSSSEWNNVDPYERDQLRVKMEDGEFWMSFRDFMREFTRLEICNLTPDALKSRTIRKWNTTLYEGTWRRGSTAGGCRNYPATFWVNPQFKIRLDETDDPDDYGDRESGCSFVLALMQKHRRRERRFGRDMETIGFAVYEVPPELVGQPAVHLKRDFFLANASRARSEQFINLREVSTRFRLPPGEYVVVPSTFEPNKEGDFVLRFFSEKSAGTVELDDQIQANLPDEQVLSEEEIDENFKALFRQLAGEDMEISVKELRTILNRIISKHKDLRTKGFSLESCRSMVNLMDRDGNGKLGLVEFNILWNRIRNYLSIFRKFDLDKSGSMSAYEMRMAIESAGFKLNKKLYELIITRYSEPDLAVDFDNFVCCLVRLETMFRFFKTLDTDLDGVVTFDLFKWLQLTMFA
Procedure, shortened: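 Human calpain I fraction, Suc-LLVY-AMC substrate, at 25 °C in 50 mM Tris, 10 mM DTT with CaCl2, pH 7.2. Fluorescence read-out. IC50 is from percent inhibition versus inhibitor concentration.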

[2] = system: mitochondrial dehydrogenase activity (cytotoxicity readout); assay: Cytotoxicity against human HeLa cells assessed as inhibition of mitochondrial dehydrogenase activity at 50 uM after 18 to 72 hrs by XTT assay relative to control; format: cell-based; settings: read-out: INH
Procedure, shortened: (§1)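 HeLa cells seeded and handled as for the in-cell proteasome assay, then exposed to inhibitor for 18 or 72 h. Viability read as XTT reduction to formazan by mitochondrial dehydrogenases: 3 h with 1 mg/mL XTT, absorbance at 485 nm.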

[3] = biological target: Cathepsin B (Homo sapiens) (UniProt P07858); assay: Inhibition of human cathepsin B using Z-RR-AMC as substrate by fluorescence assay
Procedure, shortened: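 Human cathepsin B fraction, Z-RR-AMC substrate, at 37 °C in 352 mM KH2PO4, 48 mM Na2HPO4, 1 mM EDTA, 1 mM DTT, pH 6. Fluorescence read-out. IC50 is from percent inhibition versus inhibitor concentration.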

[4] = system: HeLa; assay: Cytotoxicity against human HeLa cells assessed as decrease cell attachment after 18 to 72 hrs by XTT assay; format: cell-based; procedure, shortened: as §1
[5] = biological target: Proteasome Macropain subunit (Homo sapiens) (UniProt P49721); assay: Inhibition of 20s immunoproteasome beta 2 subunit trypsin-like activity in human blood monocytes using Boc-LRR-AMC as substrate at 100 to 2000 nM preincubated for 2 mins followed by substrate addition by fluorescence assay; format: cell-based
Chain of Proteasome Macropain subunit (Homo sapiens) (P49721 whole entry): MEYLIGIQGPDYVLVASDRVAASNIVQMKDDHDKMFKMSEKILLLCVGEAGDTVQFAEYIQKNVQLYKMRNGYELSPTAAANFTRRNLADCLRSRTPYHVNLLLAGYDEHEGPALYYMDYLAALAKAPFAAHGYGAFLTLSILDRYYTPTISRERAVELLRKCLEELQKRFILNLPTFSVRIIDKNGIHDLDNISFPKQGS
Procedure, shortened: (§2)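 Purified immunoproteasome 20S fraction, run like the constitutive assay but with a 2-min pre-incubation with inhibitor before adding the respective substrate. Fluorescence read-out. IC50 is from percent inhibition versus concentration, fitted with a Hill-number equation.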

[6] = biological target: T2, Proteasome Macropain subunit MB1 (Homo sapiens) (UniProt P28074); assay: Inhibition of 20s immunoproteasome beta 5 subunit chymotrypsin-like activity in human blood monocytes using Suc-LLVY-AMC as substrate at 100 to 2000 nM preincubated for 2 mins followed by substrate addition by fluorescence assay; format: cell-based; procedure, shortened: as §2
T2 sequence (whole entry): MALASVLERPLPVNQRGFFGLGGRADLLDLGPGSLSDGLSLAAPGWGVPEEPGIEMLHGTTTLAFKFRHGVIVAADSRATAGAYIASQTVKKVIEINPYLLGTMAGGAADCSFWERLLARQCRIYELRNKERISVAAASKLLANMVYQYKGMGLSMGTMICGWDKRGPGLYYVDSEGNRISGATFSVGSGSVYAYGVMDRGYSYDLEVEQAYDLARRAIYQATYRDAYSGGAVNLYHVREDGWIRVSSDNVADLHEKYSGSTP

[7] = biological target: T2, Proteasome Macropain subunit MB1 (Homo sapiens); assay: Inhibition of 20s immunoproteasome beta 5 subunit chymotrypsin-like activity in human blood monocytes using Suc-LLVY-AMC as substrate at 100 uM preincubated for 2 mins followed by substrate addition by fluorescence assay; format: cell-based; procedure, shortened: as §2
[8] = Inhibition of 20s constitutive proteasome beta 2 subunit trypsin-like activity in rabbit erythrocytes using Boc-LRR-AMC as substrate incubated for 15 mins prior to substrate addition measured after 45 mins by fluorescence assay; format: cell-based, Oryctolagus cuniculus
Procedure, shortened: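 Purified rabbit erythrocyte constitutive 20S fraction, 0.27 nM enzyme, pre-incubated 15 min with or without inhibitor, then Boc-LRR-AMC added. Buffer at pH 7.5. Fluorescence read-out. IC50 is from a plot of percent inhibition against inhibitor concentration, Hill-equation fit.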

[9] = biological target: T3, Proteasome component C5 (Homo sapiens) (UniProt P20618); assay: Inhibition of 20s immunoproteasome beta 1 subunit caspase-like activity in human blood monocytes using Z-LLE-betaNA as substrate at 100 uM preincubated for 2 mins followed by substrate addition by fluorescence assay; format: cell-based; procedure, shortened: as §2
T3 sequence (whole entry): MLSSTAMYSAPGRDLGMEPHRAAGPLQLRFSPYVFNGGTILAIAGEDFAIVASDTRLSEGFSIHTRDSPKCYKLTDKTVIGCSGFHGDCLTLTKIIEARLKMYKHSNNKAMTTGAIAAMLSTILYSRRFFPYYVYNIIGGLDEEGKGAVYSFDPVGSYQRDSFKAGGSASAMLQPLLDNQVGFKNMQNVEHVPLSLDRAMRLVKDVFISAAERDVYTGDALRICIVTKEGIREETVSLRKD

[10] = species on record: Oryctolagus cuniculus; assay: Inhibition of 20s constitutive proteasome beta 1 subunit caspase-like activity in rabbit erythrocytes using Z-LLE-betaNA as substrate at 25 uM incubated for 15 mins prior to substrate addition measured after 45 mins by fluorescence assay relative to control; format: cell-based
Procedure, shortened: (§3)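 Purified rabbit erythrocyte constitutive 20S fraction, 0.27 nM enzyme, pre-incubated 15 min with or without inhibitor before substrate addition. Buffer pH 7.5: 20 mM Tris, 1 mM DTT, 10% glycerol, 0.02% (w/v) SDS. Fluorescence read-out. IC50 is from a percent inhibition versus concentration plot, fitted with a Hill-type equation.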

[11] = Inhibition of 20s constitutive proteasome beta 5 subunit chymotrypsin-like activity in rabbit erythrocytes using Suc-LLVY-AMC as substrate incubated for 15 mins prior to substrate addition measured after 45 mins by fluorescence assay; format: cell-based, Oryctolagus cuniculus; procedure, shortened: as §3
[12] = species on record: Oryctolagus cuniculus; assay: Inhibition of 20s constitutive proteasome beta 1 subunit caspase-like activity in rabbit erythrocytes using Z-LLE-betaNA as substrate at 50 uM incubated for 15 mins prior to substrate addition measured after 45 mins by fluorescence assay relative to control; format: cell-based; procedure, shortened: as §3
[13] = species on record: Oryctolagus cuniculus; assay: Inhibition of 20s constitutive proteasome beta 5 subunit chymotrypsin-like activity in rabbit erythrocytes using Suc-LLVY-AMC as substrate at 50 uM incubated for 15 mins prior to substrate addition measured after 45 mins by fluorescence assay relative to control; format: cell-based; procedure, shortened: as §3

CC1(C)OC(=O)c2c1ccnc2NCc1ccccc1
inhibition [1]: inactive
cytotoxicity at 50 µM [2]: 35%
inhibition [3]: inactive
Activity [4]: Toxic
inhibition [5]: inactive
inhibition [6]: inactive

O=c1c2cc(-c3ccccc3)sc2ncn1CCc1ccc(Cl)cc1
inhibition [7]: inactive
IC50 ([8]; read-out: IC50): 9.9 µM
inhibition [9]: inactive

CC1(C)OC(=O)c2c1ccnc2Nc1ccc(S(N)(=O)=O)cc1
inhibition [1]: inactive
inhibition [10]: inactive
inhibition [3]: inactive
IC50 [11]: Not Active
IC50 [8]: Not Active

CCN(CC)CC(O)Cn1cnc2sc(-c3ccccc3)cc2c1=O (configuration not stated)
inhibition [12]: 25%
inhibition [13]: 36%
IC50 ([8]; read-out: IC50): 19.4 µM
